Consider five molecules from ChEMBL document CHEMBL1124929, “Indolo[2,1-a]isoquinolines. Syntheses, steroid hormone receptor binding affinities, and cytostatic activity” (1990).

The target of assay [1] is T1, Androgen Receptor (Bos taurus) (UniProt Q5EM59).
T1 sequence (whole entry): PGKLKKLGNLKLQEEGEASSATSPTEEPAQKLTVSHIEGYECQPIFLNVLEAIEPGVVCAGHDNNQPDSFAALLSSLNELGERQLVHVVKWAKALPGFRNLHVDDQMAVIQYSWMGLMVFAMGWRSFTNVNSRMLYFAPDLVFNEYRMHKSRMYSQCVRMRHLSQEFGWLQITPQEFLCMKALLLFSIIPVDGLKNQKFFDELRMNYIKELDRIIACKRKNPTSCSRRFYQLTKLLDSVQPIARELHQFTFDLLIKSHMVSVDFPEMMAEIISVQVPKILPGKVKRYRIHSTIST
Briefly: Relative binding affinity(RBA) for 50% displacement of [3H]mibolerone from Androgen receptor compared to testorone. Put shortly: (§1)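 Receptor source was calf uterine cytosol (105000g supernatant, 3 mg/mL protein in assay). Buffers were Tris/EDTA pH 7.4, with NaN₃ for ER, molybdate/glycerol for AR, and sucrose for PR. Tracers were 1 nM [³H]estradiol, [³H]mibolerone or [³H]Org 2058. Incubation was at 0–4 °C for 16 h (ER) or 2 h (AR, PR), with 4–6 competitor concentrations. Nonspecific binding used 2 µM of the unlabeled hormone. Separation was by dextran-coated charcoal. RBA is the ratio of IC50 values for hormone and compound ×100, mean of two triplicate experiments.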
In general terms: In a radioligand displacement assay an active substance lowers the binding of a labelled ligand.

The target of assay [2] is Estrogen receptor (Bos taurus) (UniProt Q9XSB5+P49884). Put plainly: Relative binding affinity(RBA) for 50% displacement of [3H]-estradiol from Estrogen receptor compared to 17-beta-estradiol. The class given is protein assay. The essentials:
as §1

The species entered for a further assay is Bos taurus. Put plainly: Relative binding affinity(RBA) as ratio of progesterone and compound required to displace [3H]-org 2058 binding to Progesterone receptor by 50%. The essentials: as §1
The test system of assay [3] is MDA-MB-231. Put plainly: Cytostatic effect on hormone-independent MDA-MB 231 human breast cancer cell proliferation at 1x10E-5 M. The class given is functional. Put shortly: (§2)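 Cells were plated at about 2 × 10⁴ per well in six-well dishes. MCF-7 cells were grown in modified improved MEM with 5% NCS, switched to charcoal-treated NCS two weeks before the test, and exposed for 5 days with a re-dose on day 4. MDA-MB 231 cells were grown in McCoy 5a with 10% NCS and exposed for 2 days. Compounds were given 1 day after plating in 0.1% DMSO, with DMSO-matched controls. Read-out was cell number as % T/C, mean of three experiments with six dishes.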

Assay [4] deals with MDA-MB-231. Briefly: Effect on [3H]thymidine incorporation into MDA-MB 231 human breast cancer cells at 1x10E-5 M. The format is functional. The essentials: (§3)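 Cells were seeded at ~2 × 10⁴ per well, treated from the next day in 0.1% DMSO, with DMSO controls. MCF-7 cells were held in charcoal-stripped NCS for 2 weeks, treated for 5 days and re-dosed on day 4. MDA-MB 231 cells were grown in McCoy 5a/10% NCS and treated for 2 days. At the end, 1 µCi [³H]thymidine per well was added for 2 h. Result is % T/C, mean of three experiments × six dishes.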

Assay [5] has as its system MDA-MB-231. Put plainly: Cytostatic effect on hormone-independent MDA-MB 231 human breast cancer cell proliferation at5x10E-6M. The class given is functional. Put shortly:
as §2

Assay [6] relates to MDA-MB-231. Put plainly: Effect on [3H]thymidine incorporation into MDA-MB 231 human breast cancer cells at 5x10E-6M. The format is functional. Put shortly:
as §3
In general terms: Incorporation of labelled thymidine or its analogues reports DNA synthesis.

Assay [7] relates to MCF7. Put plainly: Effect on hormone-dependent MCF-7 human breast cancer cell proliferation at 5x10E-6M. The format is functional. The essentials:
as §2

The test system of assay [8] is MCF7. Briefly: Effect on [3H]thymidine incorporation into MCF-7 human breast cancer cells at 5x10E-6M. The format is functional. The essentials: as §3
Assay [9] concerns MCF7. Put plainly: Effect on hormone-dependent MCF-7 human breast cancer cell proliferation at 1x10E-5 M. The format is functional. The essentials: as §2
The test system of assay [10] is MCF7. Put plainly: Effect on [3H]thymidine incorporation into MCF-7 human breast cancer cells at 1x10E-5 M. The class given is functional. The essentials:
as §3

Assay [11] deals with T2, Estrogen receptor (Mus musculus) (UniProt O08537+P19785). Briefly: (§4) Estrogenic activity in uterotrophic assay in immature mice at 2 ug subcutaneous dose. The class given is functional. Put shortly: (§5)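 Immature female NMRI mice, 20 days old, in groups of 6-10, were dosed sc once daily for three consecutive days. Compounds were given in PEG/0.9% saline 1:1; vehicle controls were included. Animals were killed 24 h after the last dose. Uteri were fixed in Bouin solution and the effect was taken as uterine dry weight (mg)/body weight (g) ×100, given as mean ± SD.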
T2 sequence (O08537 whole entry, looked up): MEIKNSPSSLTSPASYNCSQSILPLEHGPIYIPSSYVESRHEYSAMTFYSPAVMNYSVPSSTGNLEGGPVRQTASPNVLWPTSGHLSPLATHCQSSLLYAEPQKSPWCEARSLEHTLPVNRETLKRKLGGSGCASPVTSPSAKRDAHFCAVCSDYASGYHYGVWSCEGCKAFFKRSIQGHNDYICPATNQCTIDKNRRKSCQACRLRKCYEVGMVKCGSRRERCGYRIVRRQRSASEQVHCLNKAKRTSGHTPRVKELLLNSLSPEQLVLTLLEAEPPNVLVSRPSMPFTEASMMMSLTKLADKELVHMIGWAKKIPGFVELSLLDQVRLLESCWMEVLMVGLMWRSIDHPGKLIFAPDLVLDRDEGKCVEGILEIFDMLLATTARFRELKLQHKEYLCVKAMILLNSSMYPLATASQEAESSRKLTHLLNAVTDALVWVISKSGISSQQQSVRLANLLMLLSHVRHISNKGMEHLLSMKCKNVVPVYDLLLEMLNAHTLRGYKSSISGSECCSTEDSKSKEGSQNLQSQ
T2 sequence (P19785 whole entry, looked up): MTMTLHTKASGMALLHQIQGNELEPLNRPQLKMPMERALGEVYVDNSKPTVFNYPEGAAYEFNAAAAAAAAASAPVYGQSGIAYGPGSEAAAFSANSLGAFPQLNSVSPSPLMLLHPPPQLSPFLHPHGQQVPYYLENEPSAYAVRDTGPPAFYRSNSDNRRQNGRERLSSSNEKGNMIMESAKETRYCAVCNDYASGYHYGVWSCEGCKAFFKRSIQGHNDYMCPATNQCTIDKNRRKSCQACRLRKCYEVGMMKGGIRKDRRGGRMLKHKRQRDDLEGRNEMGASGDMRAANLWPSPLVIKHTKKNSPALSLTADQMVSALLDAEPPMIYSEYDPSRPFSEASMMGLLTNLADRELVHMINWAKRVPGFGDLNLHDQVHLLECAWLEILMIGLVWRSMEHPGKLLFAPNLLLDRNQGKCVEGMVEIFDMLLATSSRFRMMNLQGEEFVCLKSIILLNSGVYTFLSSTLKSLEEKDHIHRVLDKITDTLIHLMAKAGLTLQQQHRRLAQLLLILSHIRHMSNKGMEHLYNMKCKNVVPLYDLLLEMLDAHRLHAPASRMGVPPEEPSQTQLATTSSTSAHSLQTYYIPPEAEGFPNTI

The target of assay [12] is T2, Estrogen receptor (Mus musculus). Briefly: (§6) Estrogenic activity in uterotrophic assay in immature mice at 50.0 ug subcutaneous dose. The class given is functional. The essentials: as §5
The target is the same in assay [13]. Put plainly: (§7) Estrogenic activity in uterotrophic assay in immature mice at 10.0 ug subcutaneous dose. The format is functional. Put shortly: as §5
The target is the same in assay [14]. The assay is described as §4. The format is functional. The essentials: as §5
The source holds these as a separate data set.

For assay [15] the target is unchanged. Briefly: (§8) Estrogenic activity in uterotrophic assay in immature mice at 250 ug subcutaneous dose. The class given is functional. Put shortly: as §5
For assay [16] the target is unchanged. Described as §6. The class given is functional. Put shortly: as §5
The source holds these as a separate data set.

For assay [17] the target is unchanged. The assay is described as §8. The class given is functional. Put shortly:
as §5
This is another data set of the same source.

Assay [18] has the same target. Described as §7. The format is functional. Put shortly:
as §5
The source holds these as a separate data set.

Assay [19] has the same target. Put plainly: Inhibition of 0.4 ug estrone-stimulated uterine growth in mice at 10.0 ug subcutaneous dose. The class given is functional. The essentials: (§9)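 Immature 20-day-old female NMRI mice received sc injections on three consecutive days. Each injection held 0.4 µg estrone plus the compound in PEG/saline 1:1. […] Significance was tested by Mann-Whitney U test.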

For assay [20] the target is unchanged. Put plainly: Inhibition of 0.4 ug estrone-stimulated uterine growth in mice at 250 ug subcutaneous dose. The format is functional. The essentials: as §9
For assay [21] the target is unchanged. Briefly: Inhibition of 0.4 ug estrone-stimulated uterine growth in mice at 50.0 ug subcutaneous dose. The class given is functional. The essentials:
as §9

With `CC(=O)Oc1ccc2c(c1)CCn1c-2cc2ccc(OC(C)=O)cc21`, the figures for the RBA (in assay [1]; in assay [2]; in the assay filed under Bos taurus) were 0.2, 0.16 and 0.01, respectively.

As to `CC(=O)Oc1ccc2c(c1)CCn1c-2cc2cc(OC(C)=O)c(OC(C)=O)cc21`, the values for the RBA in assay [1] and in [2] were less than 0.01 and 0.01, respectively.

For the molecule `CC(=O)Oc1ccc2c(c1)cc1n2CCc2cc(OC(C)=O)c(OC(C)=O)cc2-1`, the RBA is less than 0.01 in [1], 0.15 in [2] and less than 0.01 in the assay listed under Bos taurus.

Turning to `CC(=O)Oc1cc2c(cc1OC(C)=O)-c1cc3cc(OC(C)=O)c(OC(C)=O)cc3n1CC2`, the RBA in assay [1] and in [2] was less than 0.01 throughout.

In the case of `CCC1Cn2c(cc3cc(OC(C)=O)ccc32)-c2ccc(OC(C)=O)cc21` (configuration not stated), the RBA was less than 0.01 in assay [1], 2.5 in assay [2] and less than 0.01 in the assay listed under Bos taurus. The T/C (as a rule, the ratio of treated to control) was 45% with MDA-MB-231 [3]; 25% with MDA-MB-231 [4]; 88% in the assay with MDA-MB-231 [5]; 90% in the assay with MDA-MB-231 [6]; 97% in the assay with MCF7 [7]; 95% in the assay on MCF7 [8]. In addition, the T/C came to 31% with MCF7 [9] and 7% in the assay on MCF7 [10]. The Effect amounted to 16.8 in [11]; 24.1 in assay [12]; 44.1 in [13]; 50.9 in assay [14]; 42.7 in assay [15]; 42.5 in [16]. Besides, the Effect in assay [17] was 46.1; in assay [18], 21.5. Moreover, the inhibition (in general, the percentage by which the read-out fell short of the control) in [19] stood at 18.7%; in assay [20], 22.4%; in [21], 23.3%.
